Data from ChEMBL document CHEMBL3351871, “Potent, long-acting cyclopentane-1,3-Dione thromboxane (A2)-receptor antagonists” (ACS Med Chem Lett, 2014).
Active and inactive are the calls of the source. The rule behind the calls is not given here.

Key:
Plasma = assay: Stability in CD1 mouse plasma at 1 uM after 1 hr at 37 degC by UPLC-ESI-MS/MS method; type: ADME, cell-free
Method in brief: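 Free compound concentration followed during 1 h incubation in plasma.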

[1] = biological target: T1, Prostaglandin E2 receptor EP1 subtype (Homo sapiens) (UniProt P34995); assay: Antagonist activity against human EP1 receptor expressed in QBI-HEK293A cells assessed as reduction in 17-PGE2-induced inositol monophosphate production at 1 uM incubated for 15 to 60 mins before […] addition by HTRF assay; type: functional, cell-based; conditions: HEK293-A
T1 sequence (whole entry): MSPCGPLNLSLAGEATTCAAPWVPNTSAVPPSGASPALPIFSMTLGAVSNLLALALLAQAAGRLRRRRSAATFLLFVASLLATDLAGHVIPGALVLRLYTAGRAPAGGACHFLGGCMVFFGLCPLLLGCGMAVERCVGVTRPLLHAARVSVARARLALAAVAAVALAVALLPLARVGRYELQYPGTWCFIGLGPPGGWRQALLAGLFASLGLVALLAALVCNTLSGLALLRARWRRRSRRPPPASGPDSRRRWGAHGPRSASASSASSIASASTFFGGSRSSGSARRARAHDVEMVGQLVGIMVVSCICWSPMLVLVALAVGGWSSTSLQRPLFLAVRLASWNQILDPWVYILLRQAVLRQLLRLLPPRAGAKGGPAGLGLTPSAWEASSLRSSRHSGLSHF

Thromboxane A2 receptor = biological target: T2, Thromboxane A2 receptor (Homo sapiens, UniProt P21731); assay: Antagonist activity against human thromboxane A2 receptor alpha expressed in QBI-HEK293A cells assessed as reduction in I-BOP-induced inositol monophosphate production incubated for 15 to 60 mins before I-BOP addition by HTRF assay; type: functional, cell-based, HEK293-A
T2 sequence (P21731 whole entry): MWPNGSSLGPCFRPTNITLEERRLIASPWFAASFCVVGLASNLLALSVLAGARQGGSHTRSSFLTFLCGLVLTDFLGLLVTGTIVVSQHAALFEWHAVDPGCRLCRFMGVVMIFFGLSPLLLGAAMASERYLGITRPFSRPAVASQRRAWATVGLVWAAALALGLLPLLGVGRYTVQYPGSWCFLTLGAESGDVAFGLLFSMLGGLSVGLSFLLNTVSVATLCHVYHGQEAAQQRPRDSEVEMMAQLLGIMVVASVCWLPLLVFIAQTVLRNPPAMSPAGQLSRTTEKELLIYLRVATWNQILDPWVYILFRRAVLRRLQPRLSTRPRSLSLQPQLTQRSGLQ
Method in brief: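 Stably transfected HEK-293 cells expressing human TP receptor α preincubated 15 min with a range of antagonist concentrations, then stimulated with agonist I-BOP at 0.2 nM. IP1 (metabolite of IP3) quantified after a further 1 h as the activation read-out. IC50 from concentration–response curves; mean and SD of one or more assays run in triplicate.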

[2] = biological target: T3, Thromboxane A2 receptor (Homo sapiens) (UniProt P21731); assay: Antagonist activity against human thromboxane A2 receptor alpha expressed in QBI-HEK293A cells assessed as reduction in I-BOP-induced inositol monophosphate production at 1 uM incubated for 15 to 60 mins before I-BOP addition by HTRF assay; type: functional, cell-based; conditions: HEK293-A
T3 sequence (whole entry): T2 sequence (P21731 whole entry)
Method in brief: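 hTP-expressing HEK-293 cells exposed to 1 μM antagonist for 15 or 60 min, then 0.8 nM I-BOP added without washing. Relative IP1 levels measured. Controls received I-BOP alone or no treatment.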

[3] = biological target: T3, Thromboxane A2 receptor (Homo sapiens); assay: (§1) Irreversible antagonist activity against human thromboxane A2 receptor alpha expressed in QBI-HEK293A cells assessed as reduction in I-BOP-induced inositol monophosphate production at 1 uM incubated for 15 to 60 mins before I-BOP addition and measured after 4 consecutive drug washout by HTRF assay; type: functional, cell-based; conditions: HEK293-A
Method in brief: (§2)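 TP receptor α HEK-293 cells given 1 μM compound for 15 or 60 min, then four consecutive wash cycles, each about 50-fold dilution and separated by 15 min equilibration, before 0.8 nM I-BOP. IP1 then measured. Controls received I-BOP alone or no treatment; ANOVA with Dunnett's test against the […] at each time.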

[4] = biological target: T3, Thromboxane A2 receptor (Homo sapiens); assay: Irreversible antagonist activity against human thromboxane A2 receptor alpha expressed in QBI-HEK293A cells assessed as reduction in I-BOP-induced inositol monophosphate production at 1 uM incubated for 15 to 60 mins before I-BOP addition and measured after 6 consecutive drug washout by HTRF assay; type: functional, cell-based; conditions: HEK293-A
Method in brief: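 Washout variant: hTP cells preincubated 15 min with compound (1 μM; 10 μM for some), then 6 consecutive wash cycles of ~50-fold dilution each before 0.8 nM I-BOP. Relative IP1 determined. Controls received I-BOP alone or no treatment; ANOVA with Dunnett's test against the +I-BOP condition.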

[5] = biological target: T3, Thromboxane A2 receptor (Homo sapiens); assay: as §1, with “uM at 4 degC” for “uM”, “6” for “4”; type: functional, cell-based; conditions: HEK293-A
Method in brief: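 Six-wash washout protocol (each wash ~50-fold dilution) run at 4 °C to suppress endocytosis and receptor trafficking. Human TP receptor-expressing cells, then I-BOP stimulation and IP1 read-out.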

[6] = biological target: T3, Thromboxane A2 receptor (Homo sapiens); assay: Reversible antagonist activity against human thromboxane A2 receptor alpha expressed in QBI-HEK293A cells assessed as reduction in I-BOP-induced inositol monophosphate production at 1 uM incubated for 15 to 60 mins before I-BOP addition and measured after 4 consecutive drug washout by HTRF assay; type: functional, cell-based; conditions: HEK293-A; method in brief: as §2
[7] = Stability in presence of 10 mM glutathione in pH 7.0 aqueous buffer after 3 hrs; type: physicochemical; conditions: pH 7, 3 h
Method in brief: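 Equimolar glutathione and CPD derivative, each at 10 mM, incubated in aqueous buffer at pH 7 for 3 h. Consumption of the starting dione monitored.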

[8] = biological target: T3, Thromboxane A2 receptor (Homo sapiens); conditions: HEK293-A, 1 uM

Row | SMILES | IC50 (Thromboxane A2 receptor) [nM] | inhibition [4] | inhibition [6] | other results
1 | Cc1ccc2c(c1CCC(=O)O)CC[C@@H](NS(=O)(=O)c1ccc(Cl)cc1)C2 [TERUTROBAN] | 16.4 |  |  | 
2 | O=C1C(Cc2ccccc2)=C(O)CC1Cc1cccc2c1CCC(NS(=O)(=O)c1ccc(Cl)cc1)C2 (centres undefined) | 29.2 | Active |  | 
3 | CC1=C(O)CC(Cc2cccc3c2CCC(NS(=O)(=O)c2ccc(Cl)cc2)C3)C1=O (centres undefined) | 11.2 |  | Active | inhibition [2]: Active
4 | O=C(O)CCc1cccc(CCNS(=O)(=O)c2ccc(Cl)cc2)c1 |  |  | Active | 
5 | O=C1C(C2CCCCC2)=C(O)CC1Cc1cccc(CCNS(=O)(=O)c2ccc(Cl)cc2)c1 (centres undefined) | 892 |  | Active | 
6 | Cc1cccc(C)c1C1C(=O)CCC1=O |  |  |  | Stability [7]: Stable
7 | Cc1cccc(C)c1C1=C(O)CC(Cc2cccc3c2CCCC3)C1=O (centres undefined) | 891 |  | Active | 
8 | O=C1C(c2ccccc2)=C(O)CC1Cc1cccc(CCNS(=O)(=O)c2ccc(Cl)cc2)c1 (racemic) [listing 1 of 2 here] | 59 |  |  | 
9 | O=C1C(c2ccccc2)=C(O)CC1Cc1cccc(CCNS(=O)(=O)c2ccc(Cl)cc2)c1 (single isomer, unassigned; (+)) |  | Active |  | 
10 | O=C1C(c2ccccc2)=C(O)CC1Cc1cccc(CCNS(=O)(=O)c2ccc(Cl)cc2)c1 (racemic) [listing 2 of 2 here] |  | Active |  | 
11 | O=C(O)Cc1cccc2c1CCC(NS(=O)(=O)c1ccc(Cl)cc1)C2 (centres undefined) | 10.7 |  | Active | inhibition [2]: Active; inhibition [8]: Active

Second part, led by results:

Row | IC50 (Thromboxane A2 receptor) [nM] | inhibition [4] | inhibition [6] | SMILES | other results
12 | 0.015 | Active |  | Cc1cccc(C)c1C1=C(O)CC(Cc2cccc3c2CCC(NS(=O)(=O)c2ccc(Cl)cc2)C3)C1=O (centres undefined) | Stability (Plasma): Stable; inhibition [1]: inactive; inhibition [2]: Active; inhibition [3]: Active; inhibition [5]: Active
13 | 0.052 |  |  | COc1ccc(C2=C(O)CC(Cc3cccc4c3CCC(NS(=O)(=O)c3ccc(Cl)cc3)C4)C2=O)cc1 (centres undefined) | inhibition [2]: Active; inhibition [3]: Active
14 | 6.5 | Active |  | O=C1C(c2ccc(F)cc2)=C(O)CC1Cc1cccc2c1CCC(NS(=O)(=O)c1ccc(Cl)cc1)C2 (centres undefined) | 
15 | 2760 |  |  | Cc1cccc(C)c1C1=C(OCC(C)C)CC(Cc2cccc3c2CCC(NS(=O)(=O)c2ccc(Cl)cc2)C3)C1=O (centres undefined) | 
16 | 3.9 | Active |  | O=C1C(c2ccccc2)=C(O)CC1Cc1cccc2c1CCC(NS(=O)(=O)c1ccc(Cl)cc1)C2 (centres undefined) | 
